Values after ≈ are worked out from the molar mass of the structure shown.
Assays:
Assay type in all cases: functional
[1] = tested on: Trichophyton mentagrophytes; assay: Antifungal activity against Trichophyton mentagrophytes ATCC 9972 after 48 hrs by broth microdilution technique; conditions: ATCC 9972, 48 h
In short: (§1)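 CLSI broth microdilution: M-27 A2 for yeasts and M-38 A for filamentous fungi. Medium is RPMI-1640 buffered to pH 7.0 with MOPS. Compound is diluted twofold from 250 to 0.98, final DMSO ≤2%. Inoculum is 1–5 × 10³ CFU/mL. Plates are incubated at 35 °C in a moist, dark chamber and read visually at 48 h. MIC100 is the lowest concentration giving total growth inhibition versus drug-free control.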

[2] = tested on: Candida albicans; assay: Antifungal activity against Candida albicans ATCC 10231 after 48 hrs by broth microdilution technique; conditions: ATCC 10231, 48 h; in short: as §1
[3] = tested on: Saccharomyces cerevisiae; assay: Antifungal activity against Saccharomyces cerevisiae ATCC 9763 after 48 hrs by broth microdilution technique; conditions: ATCC 9763, 48 h; in short: as §1
[4] = tested on: Trichophyton rubrum; assay: Antifungal activity against Trichophyton rubrum C110 after 48 hrs by broth microdilution technique; conditions: read-out: MIC; in short: as §1
[5] = tested on: Nannizzia gypsea; assay: Antifungal activity against Microsporum gypseum C115 after 48 hrs by broth microdilution technique; in short: as §1
[6] = tested on: Aspergillus fumigatus; assay: Antifungal activity against Aspergillus fumigatus ATTC 26934 after 48 hrs by broth microdilution technique; in short: as §1
[7] = tested on: Cryptococcus neoformans; assay: Antifungal activity against Cryptococcus neoformans ATCC 32264 after 48 hrs by broth microdilution technique; conditions: ATCC 32264, 48 h; in short: as §1
[8] = tested on: Aspergillus flavus; assay: Antifungal activity against Aspergillus flavus ATCC 9170 after 48 hrs by broth microdilution technique; conditions: ATCC 9170, 48 h; in short: as §1
[9] = tested on: Aspergillus niger; assay: Antifungal activity against Aspergillus niger ATCC 9029 after 48 hrs by broth microdilution technique; conditions: ATCC 9029, 48 h; in short: as §1

SMILES | MIC [1] [µg/mL] | MIC [2] [µg/mL] | MIC [3] [µg/mL] | MIC [4] [µg/mL] | MIC [5] [µg/mL] | MIC [6] [µg/mL] | MIC [7] [µg/mL] | MIC [8] [µg/mL] | MIC [9] [µg/mL]
CCc1ccc2nc(-c3ccccc3)ccc2c1 | 250 (≈ 1070 µM) | > 250 | > 250 | 250 (≈ 1070 µM) | 250 (≈ 1070 µM) | > 250 | > 250 | > 250 | > 250
COc1ccc2nc(-c3cccs3)ccc2c1 | > 250 | > 250 | > 250 | > 250 | > 250 | > 250 | > 250 | > 250 | > 250
Clc1ccc2nc(-c3cccs3)ccc2c1 | > 250 | > 250 | > 250 | > 250 | > 250 | > 250 | > 250 | > 250 | > 250
COc1cc(OC)c2nc(-c3ccc4c(c3)OCO4)ccc2c1 | > 250 | > 250 | > 250 | > 250 | > 250 | > 250 | > 250 | > 250 | > 250
O=[N+]([O-])c1cccc(-c2ccc3cc(F)ccc3n2)c1 | > 250 | > 250 | > 250 | > 250 | > 250 | > 250 | > 250 | > 250 | > 250
COc1ccc2nc(-c3ccc4c(c3)OCO4)ccc2c1 | > 250 | > 250 | > 250 | > 250 | > 250 | > 250 | > 250 | > 250 | > 250
Cc1cc(-c2ccncc2)nc2c(C(C)C)ccc([N+](=O)[O-])c12 | > 250 | > 250 | > 250 | > 250 | > 250 | > 250 | > 250 | > 250 | > 250
Cc1cc(C)c2ccc(-c3ccccc3)nc2c1 | > 250 | > 250 | > 250 | > 250 | > 250 | > 250 | > 250 | > 250 | > 250
Cc1ccc([N+](=O)[O-])c2c(C)cc(-c3ccncc3)nc12 | > 250 | > 250 | > 250 | > 250 | > 250 | > 250 | > 250 | > 250 | > 250
Nc1cccc(-c2ccc3cc(Cl)ccc3n2)c1 | 125 (≈ 491 µM) | > 250 | > 250 | 125 (≈ 491 µM) | 125 (≈ 491 µM) | > 250 | > 250 | > 250 | > 250
Clc1ccc2nc(-c3ccco3)ccc2c1 | > 250 | > 250 | > 250 | > 250 | > 250 | > 250 | > 250 | > 250 | > 250
Clc1ccc2nc(-c3ccccc3)ccc2c1 | > 250 | > 250 | > 250 | > 250 | > 250 | > 250 | > 250 | > 250 | > 250
c1ccc2nc(-c3ccc4c(c3)OCO4)ccc2c1 | > 250 | > 250 | > 250 | > 250 | > 250 | > 250 | > 250 | > 250 | > 250

Source: ChEMBL document CHEMBL1140069, “In vitro antifungal activity of polyfunctionalized 2-(hetero)arylquinolines prepared through imino Diels-Alder reactions” (2008)
